Results published in ChEMBL document CHEMBL1152601, “Synthesis and biological evaluation of novel phthalazinone derivatives as topically active phosphodiesterase 4 inhibitors” (Bioorg Med Chem, 2009).

How the values were obtained:
[1] = system: Blood; test: Antiinflammatory activity against Sprague-Dawley rat whole blood assessed as suppression of LPS-induced TNFalpha production by ELISA; type: functional, tissue-based
In short: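 Blood from 10-week-old male Sprague-Dawley rats, drawn from the abdominal vein under ether anesthesia into 1.6 mg/mL EDTA. Compound diluted from 10 mM DMSO stock, preincubated with blood for 30 min at 37 °C in 5% CO2. LPS (100 µg/mL solution, 10 µL to 90 µL) added, then 5 h incubation. PBS added, centrifuged, supernatant TNF-α measured by ELISA. IC50 derived for 50% inhibition.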

[2] = target: 3',5'-cyclic-AMP phosphodiesterase 4D (Homo sapiens, UniProt Q08499); test: Inhibition of human recombinant PDE4D catalytic domain cloned from human HL60 cells assessed as inhibition of cAMP hydrolysis
[3] = system: Mus musculus; test: Reduction of dermatitis in topically administered BALB/c mouse assessed as reduction of TNCB-induced ear swelling; type: functional; set-up: scale not given: the % may be the effect or the level left
In short: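 Eight-week-old male BALB/c mice with TNCB-induced dermatitis on the right pinna. 20 mg of 1% compound in vaseline ointment applied topically; diseased controls got plain vaseline during the last week (n = 4). The untreated left pinna served as normal reference. Pinna thickness measured by digital micrometer 6 h after the last application. Percent reduction of swelling (right minus left) calculated relative to the diseased control.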

[4] = Half life in human liver S9 fraction; type: ADME, subcellular
In short: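 Human liver S9 fraction (1 mg protein/mL) in 100 mM potassium phosphate pH 7.4 with NADPH-generating system, preincubated 5 min at 37 °C. Compound added from methanol to 2 µM final, incubated 0, 2 or 10 min at 37 °C, stopped with acetonitrile. Parent remaining quantified by HPLC, UV 314 nm. Half-life obtained as -0.693/k, k from log-linear regression of percent remaining.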

[5] = Rattus norvegicus, Sprague-Dawley, Blood

Chain of 3',5'-cyclic-AMP phosphodiesterase 4D (Q08499 whole entry, the tested form may be a part): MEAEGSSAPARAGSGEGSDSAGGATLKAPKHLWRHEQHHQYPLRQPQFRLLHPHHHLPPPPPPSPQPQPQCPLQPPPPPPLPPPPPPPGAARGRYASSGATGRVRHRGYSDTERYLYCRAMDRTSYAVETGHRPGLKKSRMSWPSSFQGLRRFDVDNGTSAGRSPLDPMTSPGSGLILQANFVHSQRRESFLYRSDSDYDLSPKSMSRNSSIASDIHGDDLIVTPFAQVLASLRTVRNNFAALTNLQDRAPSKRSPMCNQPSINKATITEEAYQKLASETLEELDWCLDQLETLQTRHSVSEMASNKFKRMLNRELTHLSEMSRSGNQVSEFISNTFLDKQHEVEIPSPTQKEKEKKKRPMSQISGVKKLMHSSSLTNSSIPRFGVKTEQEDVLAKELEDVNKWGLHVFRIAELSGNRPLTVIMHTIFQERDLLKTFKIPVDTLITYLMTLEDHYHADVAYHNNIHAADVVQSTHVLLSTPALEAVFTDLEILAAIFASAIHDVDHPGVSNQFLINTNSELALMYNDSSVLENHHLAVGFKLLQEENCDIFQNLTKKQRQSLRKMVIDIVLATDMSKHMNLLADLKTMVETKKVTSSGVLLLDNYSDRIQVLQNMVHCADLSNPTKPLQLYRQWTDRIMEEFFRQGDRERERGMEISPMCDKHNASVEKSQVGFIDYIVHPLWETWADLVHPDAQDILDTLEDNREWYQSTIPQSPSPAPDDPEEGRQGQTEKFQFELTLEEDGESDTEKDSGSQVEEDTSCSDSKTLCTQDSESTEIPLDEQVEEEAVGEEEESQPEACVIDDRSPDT

SMILES | IC50 [1, 5] [nM] | IC50 [2] [nM] | Activity [3] [%] | IC50 [1] [nM] | half-life [4] [min]
COc1ccc(C2=NN(CCOCCn3ccnc3)C(=O)[C@@H]3CC=CC[C@H]23)cc1OC (relative stereo) | 9.1 | 5.2 | – | – | –
COc1ccc(C2=NN(Cc3ccc(CN4CCOCC4)cc3)C(=O)[C@@H]3C[C@H]23)cc1OC (relative stereo) | 119 | 16.4 | – | – | –
COc1ccc(C2=NN(Cc3ccc(CN4CCOCC4)cc3)C(=O)[C@@H]3CC[C@H]23)cc1OC (relative stereo) | 44.8 | 4.3 | – | – | –
COc1ccc(C2=NN(Cc3ccc(CN(C)C)cc3)C(=O)[C@@H]3CC=CC[C@H]23)cc1OC (relative stereo) | 34.9 | 9.7 | – | – | –
COc1ccc(C2=NN(Cc3ccccc3CN3CCOCC3)C(=O)[C@@H]3CC=CC[C@H]23)cc1OC (relative stereo) | 1 | 1.3 | 36.8 | – | –
COc1ccc(C2=NN(Cc3ccc(CN4CCC(=O)CC4)cc3)C(=O)[C@@H]3CC=CC[C@H]23)cc1OC (relative stereo) | 3 | 0.9 | 36.8 | – | –
COc1ccc(C2=NN(Cc3ccccc3CN3CCOCC3)C(=O)[C@@H]3CCCC[C@H]23)cc1OC (relative stereo) | 4.6 | 1 | – | – | –
COc1ccc(C2=NN(Cc3ccc(CN4CCOCC4)cc3)C(=O)[C@@H]3CC=CC[C@H]23)cc1OC (racemic) | – | 0.9 | – | 0.9 | –
COc1ccc(C2=NN(CC(=O)NCCCn3ccnc3)C(=O)[C@@H]3CC=CC[C@H]23)cc1OC (relative stereo) | 112 | 14.3 | – | – | –
COc1ccc(C2=NN(C/C=C/Cn3ccnc3)C(=O)[C@@H]3CC=CC[C@H]23)cc1OC (relative stereo) | 0.7 | 0.4 | – | – | –
COc1ccc(C2=NN(Cc3ccc(CN4CCOCC4)cc3)C(=O)[C@@H]3CC=CC[C@H]23)cc1OC.Cl | – | 0.3 | 38.5 | 4.2 | 6
COc1ccc(C2=NN(Cc3ccc(CN4CCN(C)CC4)cc3)C(=O)[C@@H]3CC=CC[C@H]23)cc1OC (relative stereo) | 14.5 | 2 | – | – | –
COc1ccc(C2=NN(Cc3ccc(CN4CCCCC4)cc3)C(=O)[C@@H]3CC=CC[C@H]23)cc1OC (relative stereo) | 57.1 | 8.2 | – | – | –
COc1ccc(C2=NN(Cc3cccc(CN4CCOCC4)c3)C(=O)[C@@H]3CC=CC[C@H]23)cc1OC (relative stereo) | 3 | 1.4 | – | – | –
COc1ccc(C2=NN(Cc3ccc(CN4CCC5(CC4)OCCO5)cc3)C(=O)[C@@H]3CC=CC[C@H]23)cc1OC (relative stereo) | 0.9 | 1.3 | – | – | –
COc1ccc(C2=NN(Cc3ccc(CN4CCOCC4)cc3)C(=O)[C@@H]3CC=CC[C@H]23)cc1OC | – | 8.8 | – | 82.2 | –
COc1ccc(C2=NN(Cc3ccc(CN4CCOCC4)cc3)C(=O)CC2)cc1OC | 442 | 45.9 | – | – | –
COc1ccc(C2=NNC(=O)[C@@H]3CC=CC[C@H]23)cc1OC (racemic) | 207 | 85 | – | – | –
COc1ccc(C2=NN(Cc3ccc(Cn4ccnc4)cc3)C(=O)[C@@H]3CC=CC[C@H]23)cc1OC (relative stereo) | 0.5 | 0.7 | – | – | –
